Source: ChEMBL document CHEMBL1143825, “Evolution of resistant M414T mutants among hepatitis C virus replicon cells treated with polymerase inhibitor A-782759” (Antimicrob Agents Chemother, 2007)
Activity calls are given as the source filed them. The calls are words filed in the database; no cut-off is given here.

Legend:
Hepatitis C virus [1] = test: Inhibition of RNA copy numbers in HCV 1b-N replicon cells with NS5B M414T mutant at EC50 after 4 days; type: functional, Hepacivirus hominis, genotype 1b strain N; set-up: scale not given: the % may be the effect or the level left
Outline: (§1)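 1b-N replicon cells treated with compound for 4 days, with a no-compound control. Total RNA was extracted and HCV RNA copy number quantified by TaqMan real-time RT-PCR, normalised per 1 pg total RNA.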

Hepatitis C virus [2] = test: Inhibition of RNA copy numbers in HCV 1b-N replicon cells with NS5B M414T mutant at 10 times EC50 after 4 days; type: functional, Hepacivirus hominis, genotype 1b strain N; set-up: scale not given: the % may be the effect or the level left; outline: as §1
Hepatitis C virus [3] = test: Inhibition of RNA copy numbers in HCV 1b-N replicon cells with NS5B M414T mutant at 100 times EC50 after 4 days; type: functional, Hepacivirus hominis, genotype 1b strain N; set-up: scale not given: the % may be the effect or the level left; outline: as §1
Hepatitis C virus [4] = test: Antiviral activity against HCV 1b-N; type: functional, organism-based, Hepacivirus hominis; details: genotype 1b strain N
Outline: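 1b-N subgenomic replicon cells, grown in DMEM with 10% FBS, blasticidin and G418, seeded at 4,000 cells/well with eight serial compound dilutions. Replicon RNA copy number was quantified by TaqMan real-time RT-PCR, and EC50 was taken as the concentration giving 50% inhibition of copy number.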

Hepatitis C virus [5] = test: Decrease in NS5B M414T mutant in HCV 1b-N replicon cells treated with 70 nM assessed as mutant level after drug withdrawal on day 4 and measured at day 18 and 28; type: functional, Hepacivirus hominis, genotype 1b strain N; set-up: scale not given: the % may be the effect or the level left
Outline: (§2)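 Replicon cells, 2 × 10⁵ per 10-cm dish, received inhibitor for 4 days, then drug was removed and culture continued to day 28, splitting 1:10 at 90% confluence. Cells were trypsinised and PBS-washed before RNA extraction. %M414T was measured by RT, first-round PCR, then allele-specific SYBR green real-time PCR as 100 × M414T/(M414T + wild-type copies), mean of three experiments.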

Hepatitis C virus [6] = test: Decrease in NS5B M414T mutant in HCV 1b-N replicon cells treated with 70 nM assessed as mutant level after drug withdrawal on day 4 and measured at day 10; type: functional, Hepacivirus hominis, genotype 1b strain N; set-up: scale not given: the % may be the effect or the level left; outline: as §2
Hepatitis C virus [7] = test: Increase in NS5B M414T mutant levels in HCV 1b-N replicon cells at 7000 nM after 3 days relative to baseline; type: functional, Hepacivirus hominis, genotype 1b strain N
Outline: (§3)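 1b-N replicon cells, 2 × 10⁴ per well, were exposed to inhibitor for up to 4 days, PBS-washed, and total RNA extracted. RNA was reverse transcribed at 50°C for 50 min, then NS5B was amplified by first-round PCR for 25 cycles. Allele-specific SYBR green real-time PCR used M414-wild-type or T-specific antisense primers. %M414T = 100 × M414T/(M414T + wild-type copies), mean of three experiments.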

Hepatitis C virus [8] = test: Increase in NS5B M414T mutant levels in HCV 1b-N replicon cells at 700 nM after 3 days relative to baseline; type: functional, Hepacivirus hominis, genotype 1b strain N; outline: as §3
Hepatitis C virus [9] = test: Increase in NS5B M414T mutant levels in HCV 1b-N replicon cells at 70 nM after 3 days relative to baseline; type: functional, Hepacivirus hominis, genotype 1b strain N; outline: as §3
Hepatitis C virus [10] = test: Increase in NS5B M414T mutant levels in HCV 1b-N replicon cells at 7000 nM after 2 days relative to baseline; type: functional, Hepacivirus hominis, genotype 1b strain N; outline: as §3
Hepatitis C virus [11] = test: Increase in NS5B M414T mutant levels in HCV 1b-N replicon cells at 700 nM after 2 days relative to baseline; type: functional, Hepacivirus hominis, genotype 1b strain N; outline: as §3
Hepatitis C virus [12] = test: Increase in NS5B M414T mutant levels in HCV 1b-N replicon cells at 70 nM after 2 days relative to baseline; type: functional, Hepacivirus hominis, genotype 1b strain N; outline: as §3
Hepatitis C virus [13] = test: Increase in NS5B M414T mutant levels in HCV 1b-N replicon cells at 700 nM after 4 days relative to baseline; type: functional, Hepacivirus hominis, genotype 1b strain N; outline: as §3
Hepatitis C virus [14] = test: Increase in NS5B M414T mutant levels in HCV 1b-N replicon cells at 7000 nM after 4 days relative to baseline; type: functional, Hepacivirus hominis, genotype 1b strain N; outline: as §3
Hepatitis C virus [15] = test: Increase in NS5B M414T mutant levels in HCV 1b-N replicon cells at 70 nM after 4 days relative to baseline; type: functional, Hepacivirus hominis, genotype 1b strain N; outline: as §3
Hepatitis C virus [16] = test: Decrease in NS5B M414T mutant in HCV 1b-N replicon cells treated with 700 nM assessed as mutant level after drug withdrawal on day 4 and measured at day 10; type: functional, Hepacivirus hominis, genotype 1b strain N; set-up: scale not given: the % may be the effect or the level left; outline: as §2
Hepatitis C virus [17] = test: Decrease in NS5B M414T mutant in HCV 1b-N replicon cells treated with 700 nM assessed as mutant level after drug withdrawal on day 4 and measured upto day 28; type: functional, organism-based; details: Hepacivirus hominis; genotype 1b strain N; outline: as §2
Hepatitis C virus [18] = test: Decrease in NS5B M414T mutant in HCV 1b-N replicon cells treated with 7000 nM assessed as mutant level after drug withdrawal on day 4 and measured upto day 28; type: functional, organism-based; details: Hepacivirus hominis; genotype 1b strain N; outline: as §2

Row | SMILES | Activity (Hepatitis C virus [1]) [%] | Activity (Hepatitis C virus [2]) [%] | Activity (Hepatitis C virus [3]) [%] | EC50 (Hepatitis C virus [4]) [nM] | Activity (Hepatitis C virus [5]) [%] | Activity (Hepatitis C virus [6]) [%] | Activity (Hepatitis C virus [7]) [%] | Activity (Hepatitis C virus [8]) [%] | Activity (Hepatitis C virus [9]) [%] | Activity (Hepatitis C virus [10]) [%] | Activity (Hepatitis C virus [11]) [%] | Activity (Hepatitis C virus [12]) [%] | Activity (Hepatitis C virus [13]) [%] | Activity (Hepatitis C virus [14]) [%] | Activity (Hepatitis C virus [15]) [%] | Activity (Hepatitis C virus [16]) [%] | Activity (Hepatitis C virus [17]) | Activity (Hepatitis C virus [18])
1 | COc1ccc2c(O[C@@H]3C[C@H]4C(=O)N[C@]5(C(=O)O)C[C@H]5/C=C\CCCCC[C@H](NC(=O)OC5CCCC5)C(=O)N4C3)cc(-c3csc(NC(C)C)n3)nc2c1 [CILUPREVIR] | 37 | 99 | 99 | 4 | – | – | – | – | – | – | – | – | – | – | – | – | – | –
2 | NC(=O)COc1ccc2c(c1)S(=O)(=O)N=C(c1c(O)c3ccccc3n(NC3CCC3)c1=O)N2 | 58 | 93 | 99 | 70 | 0.3 | 0.9 | 56 | 28 | 2.5 | 12.6 | 4 | 0.8 | 26 | 60 | 2.5 | 4 | inactive | inactive
